From PubChem BioAssay
This is a sample that favours compounds with a hit; in the whole collection about 3.8% have one here.
hERG rescue: hERG rescue from dofetilide block, primary screen, cell-based, CHO-hERG, FluxOR thallium flux, dofetilide IC70; Voltage-gated inwardly rectifying potassium channel KCNH2 (Homo sapiens), Q12809; dofetilide IC70 present; activation (rescue from dofetilide block), less the hit threshold, % at 10 µM; actives 0.51% (n = 310,000);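 active means activation above the mean of controls blocked by dofetilide plus 5 SD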;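 further: thallium influx through hERG after potassium depolarization seen as dye fluorescence rise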
Kir21 block: inhibitors of mouse Kir2.1 inward-rectifier potassium channel; HEK293-Kir2.1, FluxOR thallium flux fluorescence; stronger effect = lower value; B-score at 10 µM; Inward rectifier potassium channel 2 (Mus musculus), P35561; actives 0.85% (n = 310,000); AID 1672, 2009;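 active means fluorescence ratio B-score at or below minus 3 SD of library scores, with starting-brightness B-score within 2 SD, cut at about -4.2 in these data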;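 further: channel flux triggered by added potassium and thallium sulfate stimulus; B-score of peak minus minimum fluorescence over baseline after thallium stimulus; more negative B-score means stronger Kir2.1 block with less thallium influx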
KCNQ1 block: inhibitors of human KCNQ1 channel, primary screen, cell-based, thallium flux, high-throughput; B-score at 10 µM; CHO-K1 KCNQ1, FluxOR thallium flux fluorescence; stronger effect = higher value; Potassium voltage-gated channel subfamily KQT member 1 (Homo sapiens), P51787; actives 1.3% (n = 310,000);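 active means compounds whose thallium flux B-score, printed positive for inhibition, exceeds three library SD while starting fluorescence stays within three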;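 further: channel opened by potassium depolarization with thallium stimulus after 20 min compound exposure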
KCNQ1 act: potentiators or activators of KCNQ1 channel, primary screen, cell-based, thallium flux, high-throughput. B-score at 10 µM. CHO-K1 KCNQ1, thallium flux FluxOR fluorescence; stronger effect = higher value. actives 0.35% (n = 310,000);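 active means fluorescence ratio B-score, a plate-corrected score, at least three library SD, with initial intensity B-score within 5 SD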
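Material: CHO-K1 cells stably expressing KCNQ1. Medium: assay buffer for compound exposure, DMSO matched across wells. Reagent: K+/Tl+ depolarizing stimulus. Compound dosing: single-concentration screen. Times: 37 °C overnight plating, 90-min dark dye load, 20-min compound pretreatment. Technique: FluxOR Tl+ flux fluorescence.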
KCNK9 inh: KCNK9 potassium channel inhibitors, primary screen, HEK293 cells, thallium flux; FluxOR thallium flux fluorescence; stronger effect = lower value; actives 1.2% (n = 310,000); Potassium channel subfamily K member 9 (Homo sapiens), Q9NPC2; B-score at 10 µM;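 active means ratio B-score over 3 SD below the library mean, with starting fluorescence within 5 SD of its mean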;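 further: negative B-score means less thallium flux so channel inhibition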
Target sequence (Q9NPC2 whole entry, looked up): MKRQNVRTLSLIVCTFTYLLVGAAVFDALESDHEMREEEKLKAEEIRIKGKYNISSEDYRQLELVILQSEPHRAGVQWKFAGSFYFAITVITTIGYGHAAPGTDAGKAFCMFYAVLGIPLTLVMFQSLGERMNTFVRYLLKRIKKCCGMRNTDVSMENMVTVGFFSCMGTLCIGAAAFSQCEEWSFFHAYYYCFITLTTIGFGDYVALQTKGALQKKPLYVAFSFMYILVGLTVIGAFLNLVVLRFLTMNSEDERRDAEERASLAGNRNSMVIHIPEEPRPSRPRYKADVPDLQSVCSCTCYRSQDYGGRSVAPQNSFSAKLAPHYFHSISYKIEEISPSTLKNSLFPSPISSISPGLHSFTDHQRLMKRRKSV
KCNK3 inh: human KCNK3 channel inhibitors, primary screen, CHO cells, FluxOR thallium flux, B-score. Potassium channel subfamily K member 3 (Homo sapiens), O14649. actives 0.84% (n = 340,000). B-score at 10 µM. FluxOR fluorescence; stronger effect = lower value;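 active means B-score under library mean minus 4 SD, starting fluorescence ratio at most library mean plus 5 SD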;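 further: more negative B-score means stronger inhibition of thallium flux through KCNK3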
Target sequence (O14649 whole entry, looked up): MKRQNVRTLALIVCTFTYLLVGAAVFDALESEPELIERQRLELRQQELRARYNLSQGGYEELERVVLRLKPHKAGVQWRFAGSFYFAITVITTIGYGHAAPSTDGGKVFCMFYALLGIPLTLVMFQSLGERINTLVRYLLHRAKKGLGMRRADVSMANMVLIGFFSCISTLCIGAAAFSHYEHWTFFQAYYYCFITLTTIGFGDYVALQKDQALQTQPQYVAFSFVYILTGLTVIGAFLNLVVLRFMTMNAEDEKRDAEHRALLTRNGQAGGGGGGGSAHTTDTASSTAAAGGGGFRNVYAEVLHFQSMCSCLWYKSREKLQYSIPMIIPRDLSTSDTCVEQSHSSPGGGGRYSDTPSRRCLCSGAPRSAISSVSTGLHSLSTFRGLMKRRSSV
KCNK9 inh conf: KCNK9 potassium channel inhibitors, confirmation, HEK293 cells, thallium flux, duplicate. shares compounds with KCNK9 inh. FluxOR thallium flux fluorescence. inhibition, % at 10 µM. actives 43% (n = 4,900);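 active means thallium signal inhibited by more than 5 SD of the compound-free buffer control wells, on both duplicate plates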
Kir21 sel: mouse Kir2.1 channel inhibition, confirmation, selectivity assay for KCNK9 modulator project, cell-based, HEK293, thallium flux; shares compounds with KCNK9 inh; Kir2.1 cells, FluxOR thallium flux fluorescence; inhibition, % at 10 µM; actives 4% (n = 4,900); AID 492993, 2010;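 active means thallium signal drop more than 5 SD beyond the mean of the no-compound control wells, seen in both duplicate plates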;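 further: signal is fluorescence rise after thallium addition divided by baseline fluorescence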
HEK293 Tl ctr: thallium flux in non-induced HEK293 cells, confirmation, counter-screen for KCNK9 inhibitor project, cell-based, second counter screen, non-induced KCNK9-HEK293; shares compounds with KCNK9 inh; FluxOR thallium flux; inhibition, % at 10 µM; actives 40% (n = 4,900);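 active means thallium signal drop beyond 5 SD of the untreated control mean, on both duplicate plates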
KCNK3 confirm: retest of human KCNK3 channel inhibitors, confirmation, CHO cells, FluxOR thallium flux, triplicate; shares compounds with KCNK3 inh; FluxOR fluorescence; 0% buffer, 100% carvedilol maximal block; ratio percent of control, % at 10 µM; actives 99% (n = 2,400); AID 651638, 2012;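 active means ratio percent of control, averaged over triplicates, above buffer control mean plus 5 SD, cut at about 64% in these data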;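 further: ratio is the fluorescence rise from min to max over baseline after thallium stimulus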
KCNK3 noninduced: thallium flux inhibition in non-induced cells, primary screen, counter-screen for KCNK3 inhibitor project, cell-based, non-induced KCNK3 line, FluxOR thallium, triplicate | shares compounds with KCNK3 inh | thallium flux ratio (lower = more inhibition) at 10 µM | actives 40% (n = 2,400) | non-induced KCNK3 parental cells; stronger effect = lower value;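 active means thallium flux ratio, averaged over three wells, more than 5 SD below the buffer control mean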;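 further: host cells are CHO cells without KCNK3 induction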
Large screens that a line does not name were inactive (follow-up assays come after a bar, where shown).

Cn1ncc2c(=O)[nH]nnc21	none (no result: hERG rescue, Kir21 block, KCNQ1 block, KCNQ1 act, KCNK9 inh)
Cc1csc(SC(C)C(=O)NCC2CCCO2)n1 (centres undefined)	none
O=C(Nc1ccc(Cl)cc1F)C1CC(=O)N(Cc2ccco2)C1 (centres undefined)	none (no result: hERG rescue, Kir21 block, KCNQ1 block, KCNQ1 act, KCNK9 inh)
Cc1cc(/C=N/NC(=O)c2cccs2)c(C)n1-c1ccccc1	KCNK9 inh -10, KCNK3 inh -10.2 | KCNK9 inh conf 43.0% | Kir21 sel inactive | HEK293 Tl ctr inactive | KCNK3 confirm 118.3 | KCNK3 noninduced 0.139
CCC(C(=O)O/N=C(\N)c1cccc(C)c1)c1ccccc1 (centres undefined)	KCNK9 inh -9.31, KCNK3 inh -14.6 | KCNK9 inh conf 34.5% | Kir21 sel inactive | HEK293 Tl ctr 23.5% | KCNK3 confirm 127.0 | KCNK3 noninduced 0.151
Cc1ccc2nc(C(=O)N3CCc4c([nH]c5ccccc45)C3c3ccccn3)cn2c1 (centres undefined)	none
Cc1cccc(C(C)C)c1-n1nnnc1-c1ccccc1	KCNK9 inh -12.3, KCNK3 inh -10.2 | KCNK9 inh conf 53.0% | Kir21 sel inactive | HEK293 Tl ctr 40.0% | KCNK3 confirm 117.3 | KCNK3 noninduced inactive
CCN(C(=O)CN1C(=O)COc2ccc(S(=O)(=O)N3CCCCCC3)cc21)c1cccc(C)c1	KCNK9 inh -11.8, KCNK3 inh -8.81 | KCNK9 inh conf 44.5% | Kir21 sel inactive | HEK293 Tl ctr 24.5% | KCNK3 confirm 120.3 | KCNK3 noninduced inactive
COc1cccc(/C=N/Nc2ncnc3scc(-c4ccccc4)c23)c1O	none | KCNK9 inh conf inactive | Kir21 sel inactive | HEK293 Tl ctr inactive
CCOC(=O)c1sc2nc(CC(=O)OC)nc(N3CCN(c4ccc(OC)cc4)CC3)c2c1C	none | KCNK9 inh conf inactive | Kir21 sel inactive | HEK293 Tl ctr inactive
Cc1cccc(C)c1NC(=S)Nc1ccc(Cl)c(Cl)c1	KCNQ1 block 8, KCNK9 inh -9.12, KCNK3 inh -11.6 | KCNK9 inh conf 47.5% | Kir21 sel inactive | HEK293 Tl ctr inactive | KCNK3 confirm 86.0 | KCNK3 noninduced 0.144
COc1cccc(-c2nn(-c3ccccc3)cc2/C=C\C(=O)c2cccs2)c1	KCNK9 inh -9.47, KCNK3 inh -11.5 | KCNK9 inh conf 39.0% | Kir21 sel inactive | HEK293 Tl ctr 30.5% | KCNK3 confirm 88.7 | KCNK3 noninduced inactive
CCN(C(=O)COc1cc(=O)n(C)c2ccccc12)c1cccc(Cl)c1	none | KCNK9 inh conf inactive | Kir21 sel inactive | HEK293 Tl ctr inactive
N/C(=N\OC(=O)c1cccc2ccccc12)c1cccc([N+](=O)[O-])c1	none
CSc1nc(Cl)c(Cc2ccc(OC(C)C)cc2)c(N(C)C)n1	KCNK9 inh -8.39, KCNK3 inh -8.75 | KCNK9 inh conf inactive | Kir21 sel inactive | HEK293 Tl ctr 38.5% | KCNK3 confirm 134.3 | KCNK3 noninduced 0.133
COc1ccccc1NS(=O)(=O)c1ccc(O)c(C(=O)OCc2cccc([N+](=O)[O-])c2)c1	KCNK9 inh -9.18, KCNK3 inh -8.83 | KCNK9 inh conf inactive | Kir21 sel inactive | HEK293 Tl ctr 28.5% | KCNK3 confirm 99.0 | KCNK3 noninduced inactive
O=C1CC(=O)N2N=C(c3ccc([N+](=O)[O-])cc3)SC2=N1	none
COc1cccc(OC)c1C(=O)Nc1cccc(-c2nc3ccccc3[nH]2)c1	KCNK9 inh -12.7, KCNK3 inh -9.9 | KCNK9 inh conf 40.0% | Kir21 sel inactive | HEK293 Tl ctr inactive | KCNK3 confirm 133.3 | KCNK3 noninduced 0.117
Cc1sc2ncnc(NCC(c3ccco3)N(C)C)c2c1C (centres undefined)	none
Cc1ccc(OCCCOc2cccc3cccnc23)cc1C	none | KCNK9 inh conf inactive | Kir21 sel inactive | HEK293 Tl ctr inactive
O=C(NCc1ncc(C(F)(F)F)cc1Cl)Nc1ccccc1	none
O=C(C/C=N/OCc1ccccc1F)c1cnc(-c2ccc(Cl)cc2)s1	none | KCNK9 inh conf inactive | Kir21 sel inactive | HEK293 Tl ctr inactive
O=C(N/N=C/c1cccnc1)c1ccccc1OCc1ccc(Br)cc1	KCNK9 inh -10.8, KCNK3 inh -10.9 | KCNK9 inh conf 29.5% | Kir21 sel inactive | HEK293 Tl ctr inactive | KCNK3 confirm 115.3 | KCNK3 noninduced 0.157
O=c1cc(N2CCCCC2)c(-c2ccccc2)nn1Cc1c(Cl)cccc1Cl	KCNQ1 block 9, KCNK9 inh -10.4, KCNK3 inh -8.78 | KCNK9 inh conf 52.0% | Kir21 sel inactive | HEK293 Tl ctr 25.0% | KCNK3 confirm 98.3 | KCNK3 noninduced 0.152
Cc1cnc(C(=O)OC(C(=O)c2c[nH]c3ccccc23)c2ccccc2)cn1 (centres undefined)	KCNK9 inh -19.7, KCNK3 inh -10.6 | KCNK9 inh conf 78.5% | Kir21 sel inactive | HEK293 Tl ctr 35.0% | KCNK3 confirm 108.0 | KCNK3 noninduced inactive
CCCCCCNC(=O)CC(c1ccccc1)c1cc(Br)ccc1O (centres undefined)	KCNK9 inh -11, KCNK3 inh -9.84 | KCNK9 inh conf 51.0% | Kir21 sel inactive | HEK293 Tl ctr 31.5% | KCNK3 confirm 118.7 | KCNK3 noninduced 0.148
COc1cccc(OCCn2cc(C(=O)c3ccco3)c3ccccc32)c1	KCNK9 inh -15.3, KCNK3 inh -11.5 | KCNK9 inh conf 51.5% | Kir21 sel inactive | HEK293 Tl ctr inactive | KCNK3 confirm 118.7 | KCNK3 noninduced 0.14
CCOC(=O)c1c(NC(=O)CSc2nnc(-c3cccnc3)o2)sc2c1CCC2	none
C#CCN(Cc1ccco1)C(=O)c1cc(COc2ccc(F)cc2Cl)on1	KCNK9 inh -9.29, KCNK3 inh -11.3 | KCNK9 inh conf inactive | Kir21 sel inactive | HEK293 Tl ctr 34.5% | KCNK3 confirm 115.0 | KCNK3 noninduced 0.152
